# Measured values: ChEMBL document CHEMBL1157589, “Antifungal 3,5-disubstituted furanones: From 5-acyloxymethyl to 5-alkylidene derivatives” (Bioorg Med Chem, 2010)
# Assays:
# Type in all cases: functional
# Lichtheimia corymbifera [1] = assay: Antifungal activity against Absidia corymbifera 272 after 48 hrs by microdilution method; conditions: Lichtheimia corymbifera, 272, 48 h
# Summary of the method: (§1)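 Filamentous strains held on Sabouraud dextrose agar. NCCLS M27-A broth microdilution in RPMI 1640 with L-glutamine and 0.165 M MOPS, pH 7.0. DMSO diluent ≤2% final; twofold dilutions 500–0.48. Inoculum 5 × 10³ ± 0.2 cfu mL⁻¹ final.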
# Candida parapsilosis [2] = assay: Antifungal activity against Candida parapsilosis ATCC 22019 after 24 hrs by microdilution method; conditions: Lodderomyces parapsilosis, ATCC 22019, 24 h
# Summary of the method: (§2)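 Yeasts held on Sabouraud dextrose agar. MIC by NCCLS M27-A broth microdilution in RPMI 1640 with L-glutamine, buffered with 0.165 M MOPS to pH 7.0. Compounds in DMSO (≤2% final), twofold dilutions 500–0.48. Final inoculum 5 × 10³ ± 0.2 cfu mL⁻¹. Incubated at 35 °C; absorbance at 540 nm read at 24 and 48 h. MIC is 80% growth inhibition versus control; run twice in duplicate.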
# [3] = system: Trichophyton mentagrophytes; assay: Antifungal activity against Trichophyton mentagrophytes 445 after 72 hrs by microdilution method; conditions: Trichophyton mentagrophytes, 445, 72 h
# Summary of the method: (§3)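 Dermatophyte held on Sabouraud dextrose agar. M27-A microdilution in MOPS-buffered (0.165 M, pH 7.0) RPMI 1640 with L-glutamine. DMSO ≤2% final; twofold dilutions 500–0.48. Inoculum 5 × 10³ ± 0.2 cfu mL⁻¹ final. Incubated at 35 °C; MIC read visually at 72 and 120 h as 80% inhibition of control growth; determined twice in duplicate.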
# Trichosporon beigelii [4] = assay: Antifungal activity against Trichosporon beigelii 1188 after 48 hrs by microdilution method; conditions: Trichosporon beigelii, 1188, 48 h; summary of the method: as §2
# [5] = system: Trichophyton mentagrophytes; assay: Antifungal activity against Trichophyton mentagrophytes 445 after 120 hrs by microdilution method; conditions: Trichophyton mentagrophytes, 445, 120 h; summary of the method: as §3
# Nakaseomyces glabratus [6] = assay: Antifungal activity against Candida glabrata 20/I after 24 hrs by microdilution method; summary of the method: as §2
# Lichtheimia corymbifera [7] = assay: Antifungal activity against Absidia corymbifera 272 after 24 hrs by microdilution method; conditions: Lichtheimia corymbifera, 272, 24 h; summary of the method: as §1
# Nakaseomyces glabratus [8] = assay: Antifungal activity against Candida glabrata 20/I after 48 hrs by microdilution method; summary of the method: as §2
# Candida albicans [9] = assay: Antifungal activity against Candida albicans ATCC 44859 after 24 hrs by microdilution method; conditions: ATCC 44859, 24 h; summary of the method: as §2
# Pichia kudriavzevii [10] = assay: Antifungal activity against Candida krusei ATCC 6258 after 48 hrs by microdilution method; conditions: ATCC 6258, 48 h; summary of the method: as §2
# Candida parapsilosis [11] = assay: Antifungal activity against Candida parapsilosis ATCC 22019 after 48 hrs by microdilution method; conditions: Lodderomyces parapsilosis, ATCC 22019, 48 h; summary of the method: as §2
# Pichia kudriavzevii [12] = assay: Antifungal activity against Candida krusei E28 after 24 hrs by microdilution method; conditions: E28, 24 h; summary of the method: as §2
# Candida albicans [13] = assay: Antifungal activity against Candida albicans ATCC 90028 after 48 hrs by microdilution method; conditions: ATCC 90028, 48 h; summary of the method: as §2
# Aspergillus fumigatus [14] = assay: Antifungal activity against Aspergillus fumigatus 231 after 48 hrs by microdilution method; conditions: Aspergillus fumigatus, 231, 48 h; summary of the method: as §1
# Pichia kudriavzevii [15] = assay: Antifungal activity against Candida krusei E28 after 48 hrs by microdilution method; conditions: E28, 48 h; summary of the method: as §2
# Trichosporon beigelii [16] = assay: Antifungal activity against Trichosporon beigelii 1188 after 24 hrs by microdilution method; conditions: Trichosporon beigelii, 1188, 24 h; summary of the method: as §2
# Candida albicans [17] = assay: Antifungal activity against Candida albicans ATCC 44859 after 48 hrs by microdilution method; conditions: ATCC 44859, 48 h; summary of the method: as §2
# Candida tropicalis [18] = assay: Antifungal activity against Candida tropicalis 156 after 48 hrs by microdilution method; conditions: Candida tropicalis, 156, 48 h; summary of the method: as §2
# Candida albicans [19] = assay: Antifungal activity against Candida albicans ATCC 90028 after 24 hrs by microdilution method; conditions: ATCC 90028, 24 h; summary of the method: as §2
# Clavispora lusitaniae [20] = assay: Antifungal activity against Candida lusitaniae 2446/I after 48 hrs by microdilution method; summary of the method: as §2
# Aspergillus fumigatus [21] = assay: Antifungal activity against Aspergillus fumigatus 231 after 24 hrs by microdilution method; conditions: Aspergillus fumigatus, 231, 24 h; summary of the method: as §1
# Pichia kudriavzevii [22] = assay: Antifungal activity against Candida krusei ATCC 6258 after 24 hrs by microdilution method; conditions: ATCC 6258, 24 h; summary of the method: as §2
# Clavispora lusitaniae [23] = assay: Antifungal activity against Candida lusitaniae 2446/I after 24 hrs by microdilution method; summary of the method: as §2
# Candida tropicalis [24] = assay: Antifungal activity against Candida tropicalis 156 after 24 hrs by microdilution method; conditions: Candida tropicalis, 156, 24 h; summary of the method: as §2
MIC80 (Lichtheimia corymbifera [1]),MIC80 (Candida parapsilosis [2]),MIC80 [3],MIC80 (Trichosporon beigelii [4]),MIC80 [5],MIC80 (Nakaseomyces glabratus [6]),MIC80 (Lichtheimia corymbifera [7]),MIC80 (Nakaseomyces glabratus [8]),MIC80 (Candida albicans [9]),MIC80 (Pichia kudriavzevii [10]),MIC80 (Candida parapsilosis [11]),MIC80 (Pichia kudriavzevii [12]),MIC80 (Candida albicans [13]),MIC80 (Aspergillus fumigatus [14]),MIC80 (Pichia kudriavzevii [15]),MIC80 (Trichosporon beigelii [16]),MIC80 (Candida albicans [17]),MIC80 (Candida tropicalis [18]),MIC80 (Candida albicans [19]),MIC80 (Clavispora lusitaniae [20]),other results,Structure (SMILES)
62.5 µM,7.81 µM,1.95 µM,62.5 µM,1.95 µM,1.95 µM,31.2 µM,1.95 µM,0.97 µM,15.6 µM,31.2 µM,7.81 µM,7.81 µM,15.6 µM,15.6 µM,7.81 µM,1.95 µM,15.6 µM,3.9 µM,15.6 µM,MIC80 (Aspergillus fumigatus [21]): 3.9 µM; MIC80 (Pichia kudriavzevii [22]): 7.81 µM; MIC80 (Clavispora lusitaniae [23]): 7.81 µM; MIC80 (Candida tropicalis [24]): 7.81 µM,O=C1OC(COc2cccc(Br)c2)C=C1c1ccc(Br)cc1 (stereo not drawn)
250 µM,250 µM,15.6 µM,> 500 µM,15.6 µM,250 µM,250 µM,> 500 µM,15.6 µM,> 500 µM,> 500 µM,500 µM,> 500 µM,> 500 µM,> 500 µM,> 500 µM,500 µM,> 500 µM,> 500 µM,> 500 µM,MIC80 (Aspergillus fumigatus [21]): > 500 µM; MIC80 (Pichia kudriavzevii [22]): 500 µM; MIC80 (Clavispora lusitaniae [23]): > 500 µM; MIC80 (Candida tropicalis [24]): > 500 µM,CC(=O)OCC/C=C1/C=C(c2ccc(Br)cc2)C(=O)O1
